Consider five molecules from ChEMBL document CHEMBL1140956, “Syntheses of 4-(indole-3-yl)quinazolines: a new class of epidermal growth factor receptor tyrosine kinase inhibitors” (Eur J Med Chem, 2008).

In one test the test system is HT-29. Description: Growth inhibition of human HT29 cells after 72 hrs by SRB assay. It is filed as functional. The following applies: HT-29, 48 h, in the assay text read “48 hrs” for “72 hrs”. A digest of the protocol:
(§1)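 NCI 60-cell-line screen. Cells were grown in RPMI 1640 with 5% fetal bovine serum, plated at 5000–40 000 cells/well by doubling time, and held 24 h at 37 °C, 5% CO2. Time-zero plates were TCA-fixed when the DMSO-solubilized drug was added at five concentrations (10-fold or ½-log dilutions). After 48 h, cells were fixed with cold TCA and stained with 0.4% SRB in 1% acetic acid. Bound dye was dissolved in 10 mM trizma base and read at 515 nm. Percentage growth was calculated relative to time-zero and control.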
On the technique in general: Sulforhodamine B stains cellular protein and so reports cell mass.

The subject of a further test is NCI-H322M. The experiment in a line: Growth inhibition of human NCI-H322M cells after 72 hrs by SRB assay. The class given is functional. The following applies: 48 h, in the assay text read “48 hrs” for “72 hrs”. In short, it runs like this:
as §1

A further test relates to TK-10. The experiment in a line: Growth inhibition of human TK10 cells after 72 hrs by SRB assay. It is filed as functional. The following applies: TK-10, 48 h, in the assay text read “48 hrs” for “72 hrs”. In short, it runs like this: as §1
The next test relates to EKVX. The experiment in a line: Growth inhibition of human EKVX cells after 72 hrs by SRB assay. The class given is functional. The following applies: 48 h, in the assay text read “48 hrs” for “72 hrs”. In short, it runs like this: as §1
For test [1], the target named is Receptor tyrosine-protein kinase erbB-2 (Homo sapiens) (UniProt P04626). The experiment in a line: Inhibition of human HER2 tyrosine kinase activity at 100 nM.
Receptor tyrosine-protein kinase erbB-2 (Homo sapiens), sequence (P04626 whole entry): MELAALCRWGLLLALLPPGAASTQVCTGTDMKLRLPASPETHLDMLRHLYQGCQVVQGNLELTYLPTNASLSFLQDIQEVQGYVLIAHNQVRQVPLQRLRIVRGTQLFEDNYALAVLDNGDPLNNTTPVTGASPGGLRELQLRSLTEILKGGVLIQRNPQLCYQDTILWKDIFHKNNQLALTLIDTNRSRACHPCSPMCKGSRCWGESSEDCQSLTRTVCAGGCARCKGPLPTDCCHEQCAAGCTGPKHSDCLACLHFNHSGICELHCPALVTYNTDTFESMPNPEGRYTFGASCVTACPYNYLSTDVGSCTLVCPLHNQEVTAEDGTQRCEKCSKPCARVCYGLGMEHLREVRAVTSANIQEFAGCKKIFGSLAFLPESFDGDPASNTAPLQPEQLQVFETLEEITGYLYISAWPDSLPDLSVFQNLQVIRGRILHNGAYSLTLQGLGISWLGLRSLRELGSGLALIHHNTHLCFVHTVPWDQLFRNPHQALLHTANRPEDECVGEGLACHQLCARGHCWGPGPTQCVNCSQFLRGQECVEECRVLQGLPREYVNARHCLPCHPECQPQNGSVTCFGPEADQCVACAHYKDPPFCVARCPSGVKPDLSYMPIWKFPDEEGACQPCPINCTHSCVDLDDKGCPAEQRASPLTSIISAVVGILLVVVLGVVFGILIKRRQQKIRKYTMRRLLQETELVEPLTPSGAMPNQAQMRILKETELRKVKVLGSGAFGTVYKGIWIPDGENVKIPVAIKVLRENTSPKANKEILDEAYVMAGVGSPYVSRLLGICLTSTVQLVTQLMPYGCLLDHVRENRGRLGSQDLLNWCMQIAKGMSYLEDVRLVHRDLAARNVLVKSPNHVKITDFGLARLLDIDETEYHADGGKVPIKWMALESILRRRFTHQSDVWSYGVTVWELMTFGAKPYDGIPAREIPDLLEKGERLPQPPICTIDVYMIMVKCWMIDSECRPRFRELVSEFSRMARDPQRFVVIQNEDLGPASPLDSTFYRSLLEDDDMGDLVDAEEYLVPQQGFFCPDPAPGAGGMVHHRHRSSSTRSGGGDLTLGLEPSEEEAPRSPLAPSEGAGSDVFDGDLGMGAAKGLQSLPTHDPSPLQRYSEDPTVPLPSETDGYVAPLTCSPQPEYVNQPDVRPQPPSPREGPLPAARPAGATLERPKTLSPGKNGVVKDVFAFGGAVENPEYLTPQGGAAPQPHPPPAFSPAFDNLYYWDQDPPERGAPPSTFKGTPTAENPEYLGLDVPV
The test system of the next test is SK-OV-3. The experiment in a line: Growth inhibition of human SKOV3 cells after 72 hrs by SRB assay. The conditions noted are these: SK-OV-3, 48 h, in the assay text read “48 hrs” for “72 hrs”. The class given is functional. In short, it runs like this:
as §1

The target of test [2] is Epidermal growth factor receptor (Homo sapiens, UniProt P00533). The experiment in a line: Inhibition of human EGFR tyrosine kinase activity.
Epidermal growth factor receptor, sequence (P00533 whole entry): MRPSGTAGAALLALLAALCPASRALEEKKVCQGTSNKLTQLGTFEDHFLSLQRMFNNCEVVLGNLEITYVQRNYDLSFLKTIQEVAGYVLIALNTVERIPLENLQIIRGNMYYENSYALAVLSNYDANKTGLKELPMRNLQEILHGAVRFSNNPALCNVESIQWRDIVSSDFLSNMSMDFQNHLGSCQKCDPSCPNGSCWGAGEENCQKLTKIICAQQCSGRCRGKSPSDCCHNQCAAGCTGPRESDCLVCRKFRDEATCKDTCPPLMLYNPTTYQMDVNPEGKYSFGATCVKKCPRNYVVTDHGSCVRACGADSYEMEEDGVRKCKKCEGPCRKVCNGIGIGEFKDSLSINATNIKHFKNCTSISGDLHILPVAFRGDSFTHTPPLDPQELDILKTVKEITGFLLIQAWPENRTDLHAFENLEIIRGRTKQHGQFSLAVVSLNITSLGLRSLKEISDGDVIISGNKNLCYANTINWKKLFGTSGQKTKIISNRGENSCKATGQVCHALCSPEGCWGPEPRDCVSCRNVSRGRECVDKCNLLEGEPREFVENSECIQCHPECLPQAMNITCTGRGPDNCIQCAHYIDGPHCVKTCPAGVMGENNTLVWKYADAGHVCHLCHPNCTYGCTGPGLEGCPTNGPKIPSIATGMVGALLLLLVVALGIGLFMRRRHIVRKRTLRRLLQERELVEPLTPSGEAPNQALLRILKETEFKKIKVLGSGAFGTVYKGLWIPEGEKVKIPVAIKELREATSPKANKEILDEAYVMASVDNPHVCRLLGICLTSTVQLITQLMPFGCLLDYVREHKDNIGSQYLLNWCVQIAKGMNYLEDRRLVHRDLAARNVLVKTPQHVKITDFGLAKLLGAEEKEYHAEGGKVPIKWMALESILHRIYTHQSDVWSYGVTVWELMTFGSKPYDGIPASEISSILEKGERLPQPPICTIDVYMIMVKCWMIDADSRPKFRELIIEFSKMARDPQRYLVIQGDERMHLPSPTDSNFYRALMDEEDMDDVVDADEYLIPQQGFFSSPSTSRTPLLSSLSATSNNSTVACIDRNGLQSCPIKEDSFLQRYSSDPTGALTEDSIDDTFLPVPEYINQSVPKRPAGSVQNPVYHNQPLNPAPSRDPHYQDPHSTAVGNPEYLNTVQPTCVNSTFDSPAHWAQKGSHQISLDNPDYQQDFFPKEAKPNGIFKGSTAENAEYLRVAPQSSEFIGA
Another test concerns SNB-75. The experiment in a line: Growth inhibition of human SNB75 cells after 72 hrs by SRB assay. The following applies: SNB-75, 48 h, in the assay text read “48 hrs” for “72 hrs”. The class given is functional. In short, it runs like this:
as §1

For the next test, the system named is PC-3. The experiment in a line: Growth inhibition of human PC3 cells after 72 hrs by SRB assay. The class given is functional. The following applies: PC-3, 48 h, in the assay text read “48 hrs” for “72 hrs”. A digest of the protocol: as §1
The next test concerns ACHN. Description: Growth inhibition of human ACHN cells after 72 hrs by SRB assay. It is filed as functional. The conditions noted are these: 48 h, in the assay text read “48 hrs” for “72 hrs”. A digest of the protocol:
as §1

A further test has as its system IGROV-1. Description: Growth inhibition of human IGROV1 cells after 72 hrs by SRB assay. The class given is functional. The conditions noted are these: IGROV-1, 48 h, in the assay text read “48 hrs” for “72 hrs”. In short, it runs like this:
as §1

A further test has as its system A498. Description: Growth inhibition of human A498 cells after 72 hrs by SRB assay. It is filed as functional. The conditions noted are these: A498, 48 h, in the assay text read “48 hrs” for “72 hrs”. In short, it runs like this: as §1
The subject of the next test is HOP-92. Description: Growth inhibition of human HOP92 cells after 72 hrs by SRB assay. It is filed as functional. The conditions noted are these: HOP-92, 48 h, in the assay text read “48 hrs” for “72 hrs”. A digest of the protocol: as §1

Take `COc1cc2ncnc(-c3c[nH]c4cc(F)c(Cl)cc34)c2cc1OC`: the 50% growth inhibitory concentration (GI50) was 848 nM in the test on HT-29; 255 nM in the test on NCI-H322M; 325 nM with TK-10; 410 nM in the test on EKVX; 711 nM in the test with SK-OV-3; 204 nM in the test on SNB-75. For the same molecule, the 50% growth inhibitory concentration (GI50) in the test with PC-3 turned out to be 766 nM; with ACHN, 222 nM; with IGROV-1 it was 424 nM; in the test on A498, 492 nM; with HOP-92, 1750 nM. This molecule also gave an inhibition in test [1] of 3%. The same molecule came in with an IC50 in test [2] of 209 nM.

Molecule `COc1cc2ncnc(-c3c[nH]c4ccc(Br)cc34)c2cc1OC` showed an IC50 in test [2] of 131 nM.

Regarding `COc1cc2ncnc(-c3c[nH]c4cc(F)c(Cl)cc34)c2cc1OCCCN1CCOCC1`, the 50% growth inhibitory concentration (GI50) in the test on HT-29 turned out to be 3700 nM; in the test with NCI-H322M, 38 nM; in the test on TK-10 it was 97.6 nM; in the test on EKVX, 89.7 nM; with SK-OV-3 it was 592 nM; with SNB-75, 49.3 nM. In addition, the 50% growth inhibitory concentration (GI50) in the test with PC-3 came to 490 nM; in the test on ACHN, 215 nM; in the test with IGROV-1, 108 nM; in the test on A498 it was 2900 nM; in the test with HOP-92 it was 504 nM. In [1], this molecule showed an inhibition of 19%. Further, in [2], the IC50 was 333 nM.

As to `COCCOc1cc2ncnc(-c3c[nH]c4cc(F)c(Cl)cc34)c2cc1OCCOC`, in test [2], the 50% inhibitory concentration (IC50) was determined as 472 nM.

In test [2], `COc1cc2ncnc(-c3c[nH]c4cc(F)c(C)cc34)c2cc1OC` yielded an IC50 of 533 nM.

In general, GI50 refers to the concentration at which growth is held to half of that of the control. Broadly, the inhibition is how much of the control response was suppressed. As usually defined, the IC50 is the point on the concentration scale where inhibition reaches its midpoint. Low readings indicate higher potency, high ones lower potency.
